Screens as filed in PubChem BioAssay.
NR2E3 ag-1 – NR2E3 agonists in two-hybrid cells, primary screen, cell-based, luminescence, CHO-S, Gal4-NCOR/VP16-NR2E3 | AID 602229, 2012 | luciferase | inhibition of corepressor binding, % at 3.98 µM | hit rate 0.35% among 360,000 | Photoreceptor-specific nuclear receptor (Homo sapiens), Q9Y5X4;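 active = inhibition above the mean of all tested compounds plus 3 SD, cut at about 70% in these data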;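 also: 0% = DMSO with NR2E3 transfected cells and 100% = cells lacking NR2E3 construct; higher means lower luciferase signal from less NR2E3 corepressor binding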
Target sequence (Q9Y5X4 whole entry, looked up, the tested form may be a part): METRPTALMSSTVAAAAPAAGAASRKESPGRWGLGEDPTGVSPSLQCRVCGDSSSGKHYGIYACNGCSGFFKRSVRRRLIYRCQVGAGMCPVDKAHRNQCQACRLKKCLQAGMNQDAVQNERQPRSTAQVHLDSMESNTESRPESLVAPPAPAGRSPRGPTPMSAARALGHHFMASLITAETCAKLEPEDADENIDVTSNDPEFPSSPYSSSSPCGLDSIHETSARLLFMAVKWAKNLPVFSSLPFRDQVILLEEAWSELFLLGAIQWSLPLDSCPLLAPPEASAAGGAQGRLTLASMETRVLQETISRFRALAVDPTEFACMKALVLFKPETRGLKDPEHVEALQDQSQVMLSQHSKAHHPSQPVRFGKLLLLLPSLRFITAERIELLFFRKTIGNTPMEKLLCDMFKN
Jurkat NFkB inh – inhibitors of induced NF-kB luciferase reporter, primary screen, TCR NF-kB activation inhibitor project, cell-based, luminescence, uHTS | Jurkat, PMA/ionomycin-induced NF-kB luciferase reporter | inhibition, % at 4 µM | hit rate 0.53% among 330,000; in the data active = inhibition above about 50%
miR122 inh – miR-122 Renilla sensor signal increase in Huh7, primary screen, miR-122 inhibitor project, cell-based, single point, plate reader | activation (reporter increase), % at 12.5 µM | AID 602342, 2012 | hit rate 0.3% among 340,000 | Huh7 miR-122 Renilla luciferase sensor, 48 h; neutral wells = 0, positive control = 100;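 active = mean replicate activation score at least 90 and every replicate individually at or above 90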;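 also: higher luciferase means less miR-122 activity so hits act as miR-122 inhibitors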
FGF22 binding – binders of human FGF22 protein, primary screen, FGF22 synaptogenesis inhibitor project, biophysical, thermal shift, single point. recombinant FGF22 thermal shift, SYPRO orange fluorescence; percent of sucrose octasulfate shift, DMSO zero. activity (Tm shift, normalised), % at 9.99 µM. hit rate 1.5% among 340,000. AID 651658, 2012;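 active = mean Tm shift, scaled 0 neutral to 100 positive control, at about 1.3% or above, every replicate too, limit read from the data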
Target sequence (Q9HCT0 whole entry, looked up): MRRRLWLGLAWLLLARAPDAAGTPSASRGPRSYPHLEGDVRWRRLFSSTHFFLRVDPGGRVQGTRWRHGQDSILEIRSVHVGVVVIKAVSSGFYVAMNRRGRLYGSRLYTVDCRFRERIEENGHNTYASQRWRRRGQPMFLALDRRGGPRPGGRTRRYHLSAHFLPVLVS
697 NFkB inh – inhibitors of PMA/ionomycin-induced NF-kB reporter, 697 cells, primary screen, B-cell NF-kB inhibitor project, cell-based, luminescence, uHTS; 697 B-cell NF-kB luciferase reporter, 16 h; inhibition, % at 4 µM; hit rate 0.33% among 330,000; in the data active = inhibition above about 35%
NR2E3 ag-2 – inhibitors of NR2E3-RetCOR corepressor binding, primary screen, NR2E3 agonist project, biochemical, TR-FRET, GST-NR2E3, biotin-RetCOR; inhibition of corepressor binding, % at 4.78 µM; Photoreceptor-specific nuclear receptor (Homo sapiens), Q9Y5X4; 1536-well; hit rate 0.12% among 320,000; AID 2300, 2010;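 active = percent inhibition above the cutoff of mean plus 3 SD of all tested compounds, set per screening campaign, cut at about 20% in these data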;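 also: 0% = DMSO wells and 100% = biotin wells as full block of FRET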
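Material: NR2E3–RetCOR corepressor complex | Quantity: 1.35 nM GST-tagged NR2E3 final | Schedule: 5 h at 4 °C | Replication: Singlicate compound wells | Reagent: RetCOR corepressor, biotinylated, 7 nM | Controls: Biotin wells as high control, 0.6% DMSO wells as low control | Signal: TR-FRET, Eu(K)-anti-GST donor, streptavidin-D2 acceptor, ex 340, em 617/671 nm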
NR2E3 ag confirm – NR2E3 agonist confirmation in cells, cell-based, luminescence, CHO-S two-hybrid; shares compounds with NR2E3 ag-1; CHO-S mammalian two-hybrid NR2E3-NCOR, luciferase luminescence; inhibition, % at 3.98 µM; hit rate 51% among 2,300;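 active = average inhibition above a cutoff equal to the mean inhibition of all tested compounds plus one SD, cut at about 70% in these data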;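 also: 0% = DMSO in NR2E3 cells and 100% = DMSO in cells lacking NR2E3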
GAL4-VP16 luc – GAL4-VP16 reporter modulators, confirmation, counter-screen for NR2E3 agonist project, cell-based, luminescence, CHO-S, high throughput. CHO-S GAL4-VP16 luciferase reporter. inhibition, % at 3.98 µM. shares compounds with NR2E3 ag-1. hit rate 29% among 2,300;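 active = mean inhibition above a cutoff equal to the average over all tested compounds plus one standard deviation, cut at about 70% in these data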;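 also: luciferase from a UAS reporter driven by GAL4-VP16 transactivation; 0% = DMSO with VP16-transfected cells and 100% = DMSO with cells lacking VP16; higher means less reporter light so more repression of VP16 activity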
* marks the source's active call; other numbers are inactive results; . = no result given; [ ] = dose if it differs, or a comment. This is a sample that favours compounds with a hit; in the whole collection about 2.2% have one here.

SMILES | NR2E3 ag-1 | Jurkat NFkB inh | miR122 inh | FGF22 binding | 697 NFkB inh | NR2E3 ag-2 | NR2E3 ag confirm | GAL4-VP16 luc
O=C(Cc1ccncc1)N1CCCCN2[C@H](CO)[C@H](c3ccc(C#Cc4ccccc4F)cc3)[C@H]2C1 | . | . | 5.5[16.7 µM] | -0.1 | . | . | . | .
O=C(O)[C@H]1[C@H](CO)[C@H]2Cn3c(ccc(-c4ccncc4)c3=O)[C@@H]1N2C(=O)C1CCC1 | . | . | 8.3[16.7 µM] | 0.3 | . | . | . | .
CC(=O)OC1CC2OC3C=C(C)CCC3(C)C1(C)C21CO1 (stereo not drawn) | 101.5* | . | -13.6 | -0.1 | . | . | 99.5* | 97.8*
Cc1ccc(OC(=O)N(C)C[C@H]2OCc3ccccc3-c3c(n(C)c4ccccc34)C(=O)N([C@H](C)CO)C[C@H]2C)cc1 | . | . | . | -0.4 | . | . | . | .
C[C@H]1[C@@H](OS(=O)(=O)O)C[C@@H]2C[C@H]([C@@H](O)c3cc(=O)[nH]c(=O)[nH]3)NC3=NC[C@H]1N32 | 100.7* | . | -27.7 | . | . | . | 98.9* | 82.0*
COc1cccc(CN2CC3(C2)[C@H](c2ccccc2)[C@H](CO)N3C(=O)Cc2ccccc2)c1 | . | . | . | -0.3 | . | . | . | .
Cn1c(=O)n(CC(=O)N2CCC3(CC2)OCCO3)c(=O)c2ccccc21 | 4.2 | -11.5 | -3.6 | . | -0.1 | 2.2 | . | .
Cc1cc(OC(=O)c2ccco2)c2c3c(c(=O)oc2c1)CCCC3 | 93.1* | 0.1 | -1.5 | . | -15.1 | 2.6 | 68.6 | 43.4
CC(C)c1ccc(C(c2c(O)c3ccccc3oc2=O)c2c(O)c3ccccc3oc2=O)cc1 | 75.2* | . | . | -0.1 | . | . | 91.1* | 52.6
O=C(Cc1ccccn1)N1CCCCN2[C@H](CO)[C@H](c3ccc(C#Cc4ccccc4)cc3)[C@H]2C1 | . | . | 0.6[16.7 µM] | 0.2 | . | . | . | .
CC1CC(C)(O)CC(C(O)CC2CC(=O)NC(=O)C2)C1=O (stereo not drawn) | 100.4* | . | -9.2 | -0.4 | . | . | 100.1* | 98.7*
CCN1/C(=C/C=C/C2=[N+](CC)c3ccccc3C2(C)C)C(C)(C)c2ccccc21 | 103.8* | . | -22.6 | 0.2 | . | . | 98.5* | 94.1*
c1ccc(-c2ccc(CN3Cc4ccccc4-n4nncc4C3)cc2)cc1 | 59.5 | . | 0.0 | 0.0 | . | . | 83.1* | 59.9
CN(Cc1cccc(-c2ccncc2)c1)C(=O)Oc1ccccc1Cl | 87.6* | . | . | . | . | . | 73.1* | 76.5*
COC(=O)[C@@H]1[C@@H](CO)[C@@H]2Cn3c(cccc3=O)[C@H]1N2Cc1nccs1 | . | . | . | -0.1 | . | . | . | .
O=C(N/N=C/c1c(O)n(C2CC2)c(=S)[nH]c1=O)c1ccccc1O | -25.9 | -0.6 | . | . | 9.3 | 2.0 | . | .
CC(=O)O[C@H]1C[C@@H]2OC3C=C(C)CCC3(C)[C@@]1(C)[C@@]21CO1 (stereo partly drawn) | 101.2* | . | -4.4 | -0.1 | . | . | 98.4* | 97.3*
O=C(Cc1ccccc1)N1C[C@H]2[C@@H](c3ccccc31)[C@H](CO)N2Cc1ccccc1 | . | . | -8.3[16.7 µM] | -0.5 | . | . | . | .
CC12CC[C@H]3[C@@H](CCC4(O)C[C@H](O)CCC34/C=N/NC(=O)Cc3ccccc3)C1(O)CCC2C1=CC(=O)OC1 (stereo partly drawn) | -14.8 | -10.2 | -26.6 | 0.2 | -0.8 | 2.1 | . | .
O=C(Cc1ccccn1)N1CCCCN2[C@H](CO)[C@@H](c3ccc(-c4ccc(F)cc4)cc3)[C@H]2C1 | . | . | 5.2[16.7 µM] | -0.3 | . | . | . | .
COc1cccc(-c2ccc([C@H]3[C@@H](CO)N4CCCCN(C(=O)Cc5ccncc5)C[C@@H]34)cc2)c1 | . | . | 7.2[16.7 µM] | 0.4 | . | . | . | .
CC(C)(O)/C=C/C(=O)C(C)(O)C1C(O)CC2(C)C3CC=C4C(C=C(O)C(=O)C4(C)C)C3(C)C(=O)CC12C (stereo not drawn) | 78.5* | . | . | -0.1 | . | . | 46.8 | 57.2
CC1=CC(C)CC(C)OC(=O)CC(c2ccc(O)cc2)NC(=O)C(Cc2c(Br)[nH]c3ccccc23)N(C)C(=O)C(C)NC(=O)C(C)C1 (stereo not drawn) | 64.2 | . | 1.1 | 0.3 | . | . | 58.0 | 62.8
CN1CCN(c2ccc([N+](=O)[O-])c3no[n+]([O-])c23)CC1 | 42.6 | . | -35.1 | -0.5 | . | -3.4 | . | .
CN1/C(=C\C=C2C(=O)NC(=O)NC2=O)C(C)(C)c2ccccc21 | -10.7 | -1.6 | . | -0.2 | -11.0 | -0.1 | . | .
SMILES | NR2E3 ag-1 | Jurkat NFkB inh | miR122 inh | FGF22 binding | 697 NFkB inh | NR2E3 ag-2 | NR2E3 ag confirm | GAL4-VP16 luc
COC(=O)[C@H]1[C@H](CO)[C@H]2Cn3c(ccc(-c4ccncc4)c3=O)[C@@H]1N2CCc1ccccc1 | . | . | . | 0.0 | . | . | . | .
NC(Cc1ccc(Cl)cc1)c1csc(Nc2ncccn2)n1 (stereo not drawn) | 58.1 | . | -10.0 | 0.0 | . | . | 51.4 | 27.7
CC(N)C(=O)NC1C2C(=C(O)CC(O)C2O)C(=O)OC1(C)C(Cl)Cl (stereo not drawn) | 98.1* | . | -1.6 | -0.3 | . | . | 96.1* | 91.9*
COc1cc2cc(C(=O)N3CC(COS(C)(=O)=O)c4ccc(O)cc43)[nH]c2c(OC)c1OC (stereo not drawn) | 73.2* | . | -7.6 | . | . | . | 99.8* | 93.9*
N#Cc1c(Br)n(C2OC(CO)C(O)C2O)c2ncnc(N)c12 (stereo not drawn) | 42.7 | . | -0.1 | -0.1 | . | . | . | .
CC=Cc1ccc2n(c1=O)C[C@H]1[C@H](CO)[C@@H](C(=O)OC)[C@@H]2N1CC1CCOCC1 (mixture of isomers) | . | . | . | 0.3 | . | . | . | .
O=[N+]([O-])c1ccc(N(CCO)CCO)c2c1no[n+]2[O-] | 76.5* | . | -5.3 | 0.3 | . | . | 54.4 | 44.2
C/C=C/c1ccc([C@H]2[C@@H](CO)N3CCCCN(C(=O)Cc4ccncc4)C[C@@H]23)cc1 | . | . | -2.8[16.7 µM] | 0.2 | . | . | . | .
O=C(Cc1ccccc1)N1CC2(C1)[C@H](c1ccccc1)[C@@H](CO)N2Cc1cccc(F)c1 | . | . | . | 0.0 | . | . | . | .
COC(=O)[C@@H]1[C@@H](CO)[C@@H]2Cn3c(ccc(-c4cncnc4)c3=O)[C@H]1N2S(=O)(=O)c1ccccc1C | . | . | -2.0[16.7 µM] | -0.3 | . | . | . | .
CC=Cc1ccc2n(c1=O)C[C@@H]1[C@@H](CO)[C@H](C(=O)O)[C@H]2N1S(=O)(=O)c1ccccc1C (mixture of isomers) | . | . | 1.3[16.7 µM] | 0.0 | . | . | . | .
Cc1nc2cc(OC(=O)N(C)Cc3cccc(-c4ccncc4)c3)ccc2s1 | 66.8 | . | . | . | . | . | 62.3 | 53.8
CN(Cc1cccc(-c2ccncc2)c1)C(=O)Oc1ccccc1Cc1ccccc1 | 80.8* | . | . | . | . | . | 79.7* | 78.7*
